Measured values published in publication PMC7147967 (Nature nanotechnology, 2020).

Experiments:
[1] = Size of nanoparticles by DLS and TEM; type: physicochemical; conditions: fresh NPs, 99% water content (H2O:DMSO 99:1), 20 μM
In short: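 Peptide in DMSO was diluted with DMSO/deionized water mixtures to give a range of water contents. Nanoparticle formation was checked by UV–vis absorption and fluorescence spectra. Freshly made nanoparticles (99% water, 20 μM) were sized by DLS and by TEM with uranyl acetate staining.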

[2] = target: Soluble extracellular domain of HER2 protein (Homo sapiens, UniProt P04626); test: Fibrillar transformation of NPs on interaction with HER2 protein; conditions: TEM/DLS, over 24 h, HER2 protein/peptide ligand 1:1000
In short: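 Soluble HER2 extracellular domain (HEK 293-expressed) was added to fresh nanoparticles (99% water, 20 μM) at a HER2/peptide ligand ratio of 1:1000. At 0.5, 6 and 24 h, samples were taken for DLS size and zeta potential, CD, and TEM with uranyl acetate staining. Bis-pyrene AIE fluorescence was followed over time to track transformation.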

[3] = system: MCF-7/C6 HER2+ breast cancer; test: In vivo therapeutic effect, MCF-7/C6 xenograft; parameters: species or system Balb/c nude mice; conditions: 8 mg/kg i.v., 8 times q.o.d., n = 8 per group
In short: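 Balb/c nude mice bearing s.c. flank MCF-7/C6 tumours (5×10^6 cells) were randomised into five groups 10 days after inoculation. Groups received PBS or test nanoparticles i.v. every 48 h. Tumour volume and body weight were measured twice weekly over the 40-day treatment, and survival was followed. Data are mean ± s.d.; t-test or ANOVA.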

MCF-7/C6 tumour tissue = test: Tumour tissue analysis after three injections; type: in vivo, Balb/c nude mice; conditions: 3 consecutive q.o.d. injections, 8 mg/kg, n = 6
In short: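 MCF-7/C6 tumour-bearing Balb/c nude mice were sacrificed after three i.v. injections given every other day. Excised tumours were processed for H&E staining, Ki-67 staining, fluorescence imaging of sections and high-magnification TEM.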

## BP-FFVLK-PEG1000 [NPs3]
[1]
  diameter of nanoparticles: 25–60 nm
[2]
  structural transformation after treatment with HER2 protein: did not reveal any significant changes
[3]
  time within which all mice died: ≤ 57 days
MCF-7/C6 tumour tissue
  cell kill in tumour sections (H&E): No significant cell kill was detected

## BP-GGAAK-PEG1000 [NPs4]
[1]
  diameter of nanoparticles: around 20 nm
[2]
  structural transformation after treatment with HER2 protein: did not reveal any significant changes
[3]
  time within which all mice died: ≤ 60 days
MCF-7/C6 tumour tissue
  cell kill in tumour sections (H&E): No significant cell kill was detected
